According to ChEMBL document CHEMBL1137852, “Novel fluoro- and hydroxyl-containing jasmonate derivatives as highly efficient elicitors in suspension cultures of Taxus chinensis” (2004):

What was measured:
Type in all cases: functional
[1] = Eliciting activity on Tc (taxuyunnanine C) content in cell cultures of Taxus chinensis
Procedure, shortened: (§1)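 T. chinensis suspension cells grown in 50 mL medium in 250-mL flasks. Elicitor added on day 7 after inoculation in ethanol (1 µL per mL medium); controls received an equal volume of ethanol. Tc measured by reverse-phase HPLC and expressed as mg per g dry cells; maximum content within 21 days reported. Triplicate cultures, mean ± S.D.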

[2] = Eliciting activity on Tc (taxuyunnanine C) production in cell cultures of Taxus chinensis
Procedure, shortened: (§2)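 T. chinensis suspension cells grown in 50 mL medium in 250-mL flasks. Elicitor added on day 7 post-inoculation in ethanol (1 µL per mL medium); controls received an equal volume of ethanol. Tc quantified by reverse-phase HPLC; maximum volumetric production (mg/L) within 21 days reported. Triplicate cultures, mean ± S.D.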

[3] = Effect on Tc (taxuyunnanine C) content in cell cultures of Taxus chinensis at a concentration of 0 uM; procedure, shortened: as §1
[4] = Effect on Tc (taxuyunnanine C) production in cell cultures of Taxus chinensis at a concentration of 500 uM; procedure, shortened: as §2
[5] = Effect on Tc (taxuyunnanine C) content in cell cultures of Taxus chinensis; procedure, shortened: as §1
[6] = Effect on Tc (taxuyunnanine C) production in cell cultures of Taxus chinensis; procedure, shortened: as §2
[7] = Effect on Tc (taxuyunnanine C) production in cell cultures of Taxus chinensis at a concentration of 0 uM; procedure, shortened: as §2
[8] = Effect on Tc (taxuyunnanine C) content in cell cultures of Taxus chinensis at a concentration of 10 uM; procedure, shortened: as §1
[9] = Effect on Tc (taxuyunnanine C) content in cell cultures of Taxus chinensis at a concentration of 100 uM; procedure, shortened: as §1
[10] = Effect on Tc (taxuyunnanine C) production in cell cultures of Taxus chinensis at a concentration of 10 uM; procedure, shortened: as §2
[11] = Effect on Tc (taxuyunnanine C) content in cell cultures of Taxus chinensis at a concentration of 500 uM; procedure, shortened: as §1
[12] = Effect on Tc (taxuyunnanine C) production in cell cultures of Taxus chinensis at a concentration of 1 uM; procedure, shortened: as §2
[13] = Effect on Tc (taxuyunnanine C) production in cell cultures of Taxus chinensis at a concentration of 100 uM; procedure, shortened: as §2
[14] = Effect on Tc (taxuyunnanine C) content in cell cultures of Taxus chinensis at a concentration of 1 uM; procedure, shortened: as §1

| Compound | Activity [1] | Activity [2] | also measured |
| --- | --- | --- | --- |
| CC/C=C/CC1C(=O)CCC1CC(=O)OC (centres undefined) | 29.2 mg/g DW | 386 mg/L |  |
| CC/C=C/CC1C(=O)CCC1CC(=O)OCC(F)(F)C(F)(F)F (centres undefined) | 38.22 mg/g DW | 480.5 mg/L |  |
| CC/C=C/CC1C(=O)CCC1CC(=O)OCC(O)CO (centres undefined) |  |  | Activity [3]: 9.4 mg/g DW; Activity [4]: 522 mg/L; Activity [5]: 47.2 mg/g DW; Activity [6]: 550 mg/L; Activity [7]: 128 mg/L; Activity [8]: 27 mg/g DW; Activity [9]: 43.2 mg/g DW; Activity [10]: 358 mg/L; Activity [11]: 49.8 mg/g DW; Activity [12]: 160 mg/L; Activity [13]: 544 mg/L; Activity [14]: 11.6 mg/g DW |
| CC/C=C/CC1C(=O)CCC1CC(=O)OCCC (centres undefined) | 27.9 mg/g DW | 357 mg/L |  |
| CC/C=C/CC1C(=O)CCC1CC(=O)OCC(F)(F)F (centres undefined) | 34.94 mg/g DW | 440.3 mg/L |  |
| CC/C=C/CC1C(=O)CCC1CC(=O)OCCO (centres undefined) | 38.1 mg/g DW | 464 mg/L |  |
| CC/C=C/CC1C(=O)CCC1CC(=O)OCCOCCO (centres undefined) | 31.4 mg/g DW | 417 mg/L |  |
